Measurements published in ChEMBL document CHEMBL4808178 (J Med Chem, 2021).
Calls of active or inactive are those of the source. No cut-off for these calls is given here.

Legend:
[1] = biological target: T1, Tyrosine-protein kinase ZAP-70 (Homo sapiens) (UniProt P43403); assay: Inhibition of ZAP70 (unknown origin) assessed as residual activity at 1 uM relative to control
T1 sequence (whole entry): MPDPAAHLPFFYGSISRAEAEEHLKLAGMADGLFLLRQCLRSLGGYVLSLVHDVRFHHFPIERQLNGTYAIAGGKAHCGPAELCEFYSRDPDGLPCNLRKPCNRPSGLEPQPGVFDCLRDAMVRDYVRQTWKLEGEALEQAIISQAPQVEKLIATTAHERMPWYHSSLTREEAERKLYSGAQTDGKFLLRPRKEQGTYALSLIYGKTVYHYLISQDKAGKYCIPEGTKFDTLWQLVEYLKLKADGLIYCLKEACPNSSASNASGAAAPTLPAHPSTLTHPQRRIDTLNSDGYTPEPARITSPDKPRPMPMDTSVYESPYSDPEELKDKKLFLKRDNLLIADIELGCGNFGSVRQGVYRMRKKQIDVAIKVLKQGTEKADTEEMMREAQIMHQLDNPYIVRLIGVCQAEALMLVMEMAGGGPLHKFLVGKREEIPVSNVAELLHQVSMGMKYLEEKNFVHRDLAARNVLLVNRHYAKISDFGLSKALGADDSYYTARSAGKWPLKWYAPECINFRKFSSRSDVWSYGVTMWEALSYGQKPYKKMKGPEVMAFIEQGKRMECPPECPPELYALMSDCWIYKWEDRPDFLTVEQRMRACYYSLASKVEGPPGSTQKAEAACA
Procedure, shortened: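 Commercial profiling service against a 208-kinase panel; single concentration 1 μmol/L; residual kinase activity expressed relative to control.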

[2] = biological target: T2, Aldehyde dehydrogenase 1A1 (Homo sapiens) (UniProt P00352); assay: Inhibition of ALDH1A1 in human HCT116 cells assessed as reduction in mRNA transcriptional level at 20 uM after 24 hrs by RT-qPCR analysis; format: cell-based; settings: HCT-116
T2 sequence (whole entry): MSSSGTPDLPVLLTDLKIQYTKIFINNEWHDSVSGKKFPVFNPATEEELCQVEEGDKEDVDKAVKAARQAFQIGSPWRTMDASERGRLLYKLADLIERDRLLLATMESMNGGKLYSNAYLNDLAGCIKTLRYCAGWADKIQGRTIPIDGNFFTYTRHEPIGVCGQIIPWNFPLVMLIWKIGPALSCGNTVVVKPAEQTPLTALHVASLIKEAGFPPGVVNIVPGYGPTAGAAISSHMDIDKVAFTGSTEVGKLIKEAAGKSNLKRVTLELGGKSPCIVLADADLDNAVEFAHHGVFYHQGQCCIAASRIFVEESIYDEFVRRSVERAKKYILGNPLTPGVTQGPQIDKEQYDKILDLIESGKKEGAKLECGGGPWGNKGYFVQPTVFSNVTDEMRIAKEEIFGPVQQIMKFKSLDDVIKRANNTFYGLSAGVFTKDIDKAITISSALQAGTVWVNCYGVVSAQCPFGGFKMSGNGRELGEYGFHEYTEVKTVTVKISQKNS
Procedure, shortened: (§1)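 HCT-116 cells treated 24 h; total RNA by TRIZOL, one-step RT-qPCR: 55 °C 10 min, 95 °C 1 min, then 39 cycles of 95 °C 10 s and 60 °C 30 s, with melting-curve and no-template controls. β-Actin as internal standard; relative expression by 2^−ΔΔCt, mean ± SD (n = 3).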

[3] = Toxicity in BALB/c mouse xenografted with human HCT116 cells assessed as change in body weight at 60 to 90 mg/kg, po administered twice daily for 4 weeks and measured every 3 days; format: organism-based, HCT-116; settings: in vivo, 672 h, dose 60-90 mg/kg
Procedure, shortened: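 Male 5-week BALB/c nude mice (16−18 g), 0.2 mL of 5 × 10⁷ cells/mL HCT-116 injected into right armpit; at ~100 mm³ randomized, 5/group; intragastric 60 or 90 mg/kg twice daily for 4 weeks; tumor volume and body weight every 3 days; after sacrifice heart, liver, spleen, lung, kidney HE-stained.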

HCT-116 [4] = assay: Effect on Wnt/beta-Catenin signaling in human HCT116 cells assessed as reduction in cyclin-D1 mRNA level at 20 uM after 24 hrs by RT-qPCR analysis; format: functional, cell-based; procedure, shortened: as §1
[5] = Volume of distribution in Sprague-Dawley rat at 25 mg/kg, po measured up to 48 hrs by LC-MS/MS analysis; format: ADME, organism-based; settings: in vivo
Procedure, shortened: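 Overnight-fasted male SD rats (250−270 g, n = 3/group), single oral 25 mg/kg in 5% CMC-Na (reference sodium salt in phosphate buffer); plasma at 0.25–48 h (12 timepoints), stored −40 °C; LC−MS/MS with internal-standard calibration 3–3000 ng/mL; parameters fitted by model.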

HCT-116 [6] = assay: Induction of apoptosis in human HCT116 cells assessed as down regulation of pro-caspase 3 level at 20 uM incubated for 24 hrs by Western blot analysis; format: functional, cell-based
Procedure, shortened: (§2)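 HCT-116 cells at 2 × 10⁵ cells/mL in DMEM/10% FBS, grown 12 h at 37 °C, then treated 24 h (vehicle DMSO). Lysates quantified by BCA, run on 10% SDS-PAGE, PVDF transfer, blocked in 5% milk/TBST, primary antibodies 4 °C overnight, HRP secondary 2 h, chemiluminescent detection; normalized to β-actin, n = 3.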

[7] = Clearance in Sprague-Dawley rat at 25 mg/kg, po measured up to 48 hrs by LC-MS/MS analysis; format: ADME, organism-based; settings: in vivo
Procedure, shortened: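 Overnight-fasted male SD rats (about 250−270 g), three per group, single oral 25 mg/kg; test compound suspended in 5% CMC-Na, control as sodium salt in phosphate buffer. Blood sampled 0.25–48 h, plasma by centrifugation, stored −40 °C, quantified by LC−MS/MS against plasma standard curve (3–3000 ng/mL) with internal standard; model-fitted PK parameters.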

HCT-116 [8] = assay: Effect on Wnt/beta-Catenin signaling in human HCT116 cells assessed as reduction in S100A4 mRNA level at 20 uM after 24 hrs by RT-qPCR analysis; format: functional, cell-based; procedure, shortened: as §1
HCT-116 [9] = assay: Effect on Wnt/beta-Catenin signaling in human HCT116 cells assessed as reduction in MMP7 mRNA level at 20 uM after 24 hrs by RT-qPCR analysis; format: functional, cell-based; procedure, shortened: as §1
HCT-116 [10] = assay: Induction of apoptosis in human HCT116 cells assessed as down regulation of pro-caspase 9 level at 20 uM incubated for 24 hrs by Western blot analysis; format: functional, cell-based; procedure, shortened: as §2
HCT-116 [11] = assay: Inhibition of cell stemness in human HCT116 cells assessed as reduction in Nanog mRNA transcription levels at 20 uM after 24 hrs by RT-qPCR analysis; format: functional, cell-based
Procedure, shortened: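 Sorted ALDH⁺ HCT-116 cells treated 24 h; TRIZOL RNA, one-step RT-qPCR (RT 10 min 55 °C; 95 °C 1 min; 39 cycles 95 °C 10 s/60 °C 30 s) with melting-curve check; β-actin reference; fold change by 2^−ΔΔCt; t test, mean ± SD, n = 3.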

L02 = assay: Cytotoxicity against human L02 cells assessed as reduction in cell viability incubated for 72 hrs by MTT assay; format: cell-based; settings: L02, 72 h
Procedure, shortened: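 About 5 × 10³ cells/well, seeded overnight at 37 °C, 5% CO₂, in DMEM or RPMI-1640 with 10% FBS and antibiotics. DMSO-dissolved compounds diluted in medium, exposure 72 h.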

- Activity [1]: 26%
- inhibition [2]: Active
- Vd [5]: 2.77 L/kg
- CL/F [7]: 10 mL/min/kg
Compound: O=C(NCCO)c1ccc2c(c1)nc(Nc1cccc(Cl)c1)c1ccncc12
- Activity [3]: Non-Toxic
- Activity (HCT-116 [4]): Active
- Activity (HCT-116 [6]): Active
- Activity (HCT-116 [8]): Active
- Activity (HCT-116 [9]): Active
- Activity (HCT-116 [10]): Active
- inhibition (HCT-116 [11]): Active
- IC50 (L02): 96.7 µM
